Results taken from ChEMBL document CHEMBL3588763, “Styryl-N-phenyl-N'-(2-chloroethyl)ureas and styrylphenylimidazolidin-2-ones as new potent microtubule-disrupting agents using combretastatin A-4 as model” (Eur J Med Chem, 2015).
Active and inactive are the calls of the source. The rule behind the calls is not given here.

Assays:
M21 [1] = test: Antiproliferative activity against human M21 cells assessed as cell growth inhibition after 48 hrs by sulforhodamine B assay; type: functional, cell-based; conditions: M21, 48 h
Outline: (§1)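 NCI-style SRB screen with minor changes. Cells seeded per well in DMEM with 5% FBS: HT-29 4.0 x 10^3, M21 3.0 x 10^3, MCF-7 2.5 x 10^3, HT-1080 2.5 x 10^3. After 24 h, serially diluted drug was added at 50 µM to 1 nM final, DMSO <0.5%, for 48 h. Fixed with cold TCA, stained with SRB, read at 530–568 nm against plates fixed on treatment day. At least two experiments in triplicate, CV <10%.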

MCF7 = test: Antiproliferative activity against human MCF7 cells assessed as cell growth inhibition after 48 hrs by sulforhodamine B assay; type: functional, cell-based; conditions: MCF7, 48 h; outline: as §1
HT-29 = test: Antiproliferative activity against human HT-29 cells assessed as cell growth inhibition after 48 hrs by sulforhodamine B assay; type: functional, cell-based; conditions: HT-29, 48 h; outline: as §1
[2] = Antiproliferative activity against human HT1080 cells assessed as cell growth inhibition after 48 hrs by sulforhodamine B assay; type: functional, cell-based; conditions: HT-1080, 48 h
M21 [3] = test: Induction of cell cycle arrest in human M21 cells assessed as cells accumulation at G0/G1 phase at 3100 nM after 24 hrs by flow cytometry (reference value: 54.5%); type: functional
M21 [4] = test: Induction of cell cycle arrest in human M21 cells assessed as cells accumulation at G2/M phase at 3100 nM after 24 hrs by flow cytometry (reference value: 22.1%); type: functional
M21 [5] = test: Induction of cell cycle arrest in human M21 cells assessed as cells accumulation at S phase at 3100 nM after 24 hrs by flow cytometry (reference value: 22.2%); type: functional
M21 [6] = test: Induction of microtubule depolymerization and cytoskeleton disruption in human M21 cells at 3100 nM after 16 hrs by immunofluorescence assay
[7] = biological target: T1, Tubulin beta (Homo sapiens) (UniProt P68371+Q9H4B7+Q13509+P04350+Q3ZCM7+P07437+Q13885+Q9BVA1+Q9BUF5+A6NNZ2); test: Binding affinity to Tubulin beta in human M21 cells assessed as tubulin acylation at 1500 nM after 24 hrs by electrophoretic mobility shift assay; type: cell-based
M21 [8] = test: Induction of cell cycle arrest in human M21 cells assessed as cells accumulation at subG1 phase at 3100 nM after 24 hrs by flow cytometry (reference value: 1.2%); type: functional
[9] = biological target: T1, Tubulin beta (Homo sapiens); test: Binding affinity to Tubulin beta in human M21 cells assessed as tubulin acylation at 3100 nM after 24 hrs by electrophoretic mobility shift assay; type: cell-based
M21 [10] = test: Induction of microtubule depolymerization and cytoskeleton disruption in human M21 cells at 10 nM after 16 hrs by immunofluorescence assay
M21 [11] = test: Induction of cell cycle arrest in human M21 cells assessed as cells accumulation at G0/G1 phase at 10 nM after 24 hrs by flow cytometry (reference value: 54.5%); type: functional
M21 [12] = test: Induction of cell cycle arrest in human M21 cells assessed as cells accumulation at G2/M phase at 10 nM after 24 hrs by flow cytometry (reference value: 22.1%); type: functional
M21 [13] = test: Induction of cell cycle arrest in human M21 cells assessed as cells accumulation at S phase at 10 nM after 24 hrs by flow cytometry (reference value: 22.2%); type: functional
M21 [14] = test: Induction of cell cycle arrest in human M21 cells assessed as cells accumulation at subG1 phase at 10 nM after 24 hrs by flow cytometry (reference value: 1.2%); type: functional
M21 [15] = test: Induction of cell cycle arrest in human M21 cells assessed as cells accumulation at subG1 phase at 63 nM after 24 hrs by flow cytometry (reference value: 1.2%); type: functional
[16] = biological target: T1, Tubulin beta (Homo sapiens); test: Inhibition of N,N-ethylene-bis(iodoacetamide) binding to Tubulin beta colchicines-binding site in human M21 cells assessed as adduct formation at 910 nM by Western blot analysis; type: cell-based
M21 [17] = test: Induction of cell cycle arrest in human M21 cells assessed as cells accumulation at G0/G1 phase at 63 nM after 24 hrs by flow cytometry (reference value: 54.5%); type: functional
M21 [18] = test: Induction of microtubule depolymerization and cytoskeleton disruption in human M21 cells at 63 nM after 16 hrs by immunofluorescence assay
M21 [19] = test: Induction of cell cycle arrest in human M21 cells assessed as cells accumulation at S phase at 63 nM after 24 hrs by flow cytometry (reference value: 22.2%); type: functional
M21 [20] = test: Induction of cell cycle arrest in human M21 cells assessed as cells accumulation at G2/M phase at 63 nM after 24 hrs by flow cytometry (reference value: 22.1%); type: functional
[21] = biological target: T1, Tubulin beta (Homo sapiens); test: Inhibition of N,N-ethylene-bis(iodoacetamide) binding to Tubulin beta colchicines-binding site in human M21 cells assessed as adduct formation at 410 nM by Western blot analysis; type: cell-based
[22] = biological target: T1, Tubulin beta (Homo sapiens); test: Inhibition of N,N-ethylene-bis(iodoacetamide) binding to Tubulin beta colchicines-binding site in human M21 cells assessed as adduct formation at 2500 nM by Western blot analysis; type: cell-based

Row | Structure (SMILES) | IC50 (M21 [1]) | IC50 (MCF7) | IC50 (HT-29) | IC50 [2] | other results
1 | CCNC(=O)Nc1ccc(/C=C\c2cc(OC)c(OC)c(OC)c2)cc1 | 21 µM | 21 µM | 21 µM | 29 µM | 
2 | O=C(NCCCl)Nc1ccc(/C=C/c2cccc(Cl)c2)cc1 | > 20 µM | 20 µM | 12 µM | > 20 µM | 
3 | CCNC(=O)Nc1ccc(/C=C/c2cc(OC)c(OC)c(OC)c2)cc1 | 29 µM | 17 µM | 12 µM | 16 µM | 
4 | CCNC(=O)Nc1ccc(/C=C/c2cc(C)cc(C)c2)cc1 | > 20 µM | 20 µM | > 20 µM | > 20 µM | 
5 | COc1cc(/C=C/c2ccc(NC(=O)NCCCl)cc2)cc(OC)c1OC | > 20 µM | 20 µM | 9.5 µM | > 20 µM | 
6 | CCNC(=O)Nc1ccc(/C=C/c2cccc(Cl)c2)cc1 | > 20 µM | 20 µM | > 20 µM | > 20 µM | 
7 | CCNC(=O)Nc1ccc(/C=C\c2cccc(Cl)c2)cc1 | 35 µM | 32 µM | 26 µM | 31 µM | 
8 | Cc1cc(C)cc(/C=C\c2ccc(NC(=O)NCCCl)cc2)c1 | 0.71 µM | 0.86 µM | 0.51 µM | 0.7 µM | Activity (M21 [3]): 5.7%; Activity (M21 [4]): 68.6%; Activity (M21 [5]): 13.2%; Activity (M21 [6]): Active; Activity [7]: Active; Activity (M21 [8]): 12.5%; Activity [9]: Active
9 | COc1ccc(/C=C\c2cc(OC)c(OC)c(OC)c2)cc1O [COMBRETASTATIN A4] | 0.0016 µM | 0.0021 µM | 0.56 µM |  | Activity (M21 [10]): Active; Activity (M21 [11]): 4.5%; Activity (M21 [12]): 91.4%; Activity (M21 [13]): 6.6%; Activity (M21 [14]): 7.5%
10 | O=C1NCCN1c1ccc(/C=C\c2cccc(Cl)c2)cc1 | 0.027 µM | 0.038 µM | 0.025 µM | 0.035 µM | Activity (M21 [15]): 13.6%; inhibition [16]: Active; Activity (M21 [17]): 17.4%; Activity (M21 [18]): Active; Activity (M21 [19]): 13.9%; Activity (M21 [20]): 55.1%; inhibition [21]: Active; inhibition [22]: Active
